The results in this text go back to ChEMBL document CHEMBL1152965, “Synthesis and in vitro antiplasmodial evaluation of 4-anilino-2-trichloromethylquinazolines” (Bioorg Med Chem, 2009).

A short description of data set [1]: Selectivity index, ratio of IC50 for human K562 cells to IC50 for chloroquine, pyrimethamine and proguanil-resistant Plasmodium falciparum W2. It counts as toxicity, cell-based. The conditions noted are these: K562 cells (cytotoxicity) versus Plasmodium falciparum W2, read-out: Ratio IC50. In outline:
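SI = K562 IC50 / W2 IC50. Live cells counted by flow cytometry after propidium iodide stain. IC50 by non-linear regression, mean of three independent experiments.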

The subject of data set [2] is K562. In words: Cytotoxicity against human K562 cells after 72 hrs by flow cytometry. Type of data set: cell-based. The following applies: K562, 72 h. In outline: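 Chemosensitive K562 subline, late log phase, in phenol-red-free RPMI with 10% serum. Compound range added in duplicate (DMSO <0.5%). After 72 h at 37 °C, 6% CO₂, cells stained with propidium iodide and live cells in a 100 µL sample counted by flow cytometry. IC50 from non-linear regression of dose-response curves, mean of three independent experiments.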
On the technique in general: In flow cytometry, cells or beads pass a laser one at a time.

The subject of data set [3] is Plasmodium falciparum. In words: Antimalarial activity as reduced parasitaemia after 48 hrs against chloroquine, pyrimethamine and proguanil-resistant Plasmodium falciparum W2 infected in type A+ human erythrocytes by flow cytometry. It counts as functional, organism-based. The conditions noted are these: W2, 48 h.
The nature of data set [4]: Selectivity index, ratio IC50 for human HepG2 cells to IC50 for chloroquine, pyrimethamine and proguanil-resistant Plasmodium falciparum W2. Type of data set: functional. In outline: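 SI = HepG2 IC50 / W2 IC50. MTT 2 h, formazan dissolved in DMSO, absorbance 570 nm (ref 630 nm). Viability as % of untreated control, IC50 from dose-response curve.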
Data set [5] concerns HepG2. In words: Cytotoxicity against human HepG2 cells after 72 hrs by MTT assay. Type of data set: cell-based. The following applies: HepG2, 72 h. The gist of the method: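 HepG2 cells plated in RPMI with 10% FBS and grown 24 h, then exposed to a range of compound concentrations for 72 h at 37 °C, 6% CO₂. MTT (5 mg/mL stock) added for 2 h, formazan dissolved in DMSO and read at 570 nm against 630 nm. Viability expressed as percent of untreated control. CC50 taken from the dose-response curve.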
On the technique in general: Formazan colour is commonly taken as a measure of viable cells.

A value given as a limit tells only on which side of the number the result lay.

By IC50 is commonly meant the concentration that inhibits the measured activity by half. Low readings indicate greater potency in that assay, high ones weaker potency in that assay. As for `COc1cccc(Nc2nc(C(Cl)(Cl)Cl)nc3ccccc23)c1`, the selectivity ratio in data set [1] is 2.3. In addition, the IC50 turned out to be 9 µM in data set [2], 4 µM in data set [3] and 0.5 µM in data set [5]. The “Ratio IC50” value in data set [4] stood at 0.1.
The like results for `Clc1cccc(Nc2nc(C(Cl)(Cl)Cl)nc3ccccc23)c1Cl` were, in that order, greater than 4.3, greater than 60 µM, 14 µM, greater than 100 µM and 7.1.
With `Clc1ccccc1Nc1nc(C(Cl)(Cl)Cl)nc2ccccc12`, in data set [1], the selectivity ratio was greater than 10.9. In addition, the IC50 was greater than 50 µM in data set [2], 4.6 µM in data set [3] and 25 µM in data set [5]. In data set [4], the “Ratio IC50” value came to 5.5.
Consider `Clc1ccc(Cl)c(Nc2nc(C(Cl)(Cl)Cl)nc3ccccc23)c1`, for which the selectivity ratio in data set [1] is greater than 4.7. The IC50 in data set [2] was greater than 8 µM; in data set [3] it was 1.7 µM; in data set [5], 30 µM. In addition, the “Ratio IC50” value in data set [4] is 17.6.
The like results for `FC(F)(F)c1ccccc1Nc1nc(C(Cl)(Cl)Cl)nc2ccccc12` were, in that order, 4.1, 30 µM, 7.4 µM, 10 µM and 1.4.
As for `Clc1ccc(Nc2nc(C(Cl)(Cl)Cl)nc3ccccc23)cc1Cl`, the selectivity ratio in data set [1] is 1.8. Moreover, the results for the IC50 in data set [2], in data set [3] and in data set [5] were 9 µM, 5 µM and 8 µM, respectively. Further, the “Ratio IC50” value in data set [4] is listed as 1.6.
For the compound `COc1ccccc1Nc1nc(C(Cl)(Cl)Cl)nc2ccccc12`, the selectivity ratio in data set [1] amounted to 10. The IC50 in data set [2] is 60 µM; in data set [3] it was 6 µM; in data set [5], 60 µM. Further, the “Ratio IC50” value in data set [4] is 10.
Take `CN1CCN(c2nc(C(Cl)(Cl)Cl)nc3ccccc23)CC1`: the selectivity ratio in data set [1] came out at 11.6. Besides, the IC50 worked out at 65 µM in data set [2], 5.6 µM in data set [3] and 75 µM in data set [5]. Also, the “Ratio IC50” value in data set [4] came to 13.4.
The like results for `ClC(Cl)(Cl)c1nc(Nc2ccccc2)c2ccccc2n1` were, in that order, greater than 4.5, greater than 50 µM, 11 µM, greater than 50 µM and greater than 4.5.
Consider `ClC(Cl)(Cl)c1nc(NCc2ccccc2)c2ccccc2n1`, for which the selectivity ratio in data set [1] was greater than 7.2. The IC50 was greater than 50 µM in data set [2], 6.9 µM in data set [3] and 13 µM in data set [5]. The “Ratio IC50” value in data set [4] is given as 1.9.
Consider `ClC(Cl)(Cl)c1nc(Nc2ccccc2Br)c2ccccc2n1`, for which the selectivity ratio in data set [1] was greater than 10. Besides, the IC50 was greater than 30 µM in data set [2], 3 µM in data set [3] and greater than 50 µM in data set [5]. Moreover, the “Ratio IC50” value in data set [4] is greater than 16.7.
With `Cc1ccccc1Nc1nc(C(Cl)(Cl)Cl)nc2ccccc12`, in data set [1], the selectivity ratio was determined as 1.6. Further, the figures for the IC50 in data set [2], in data set [3] and in data set [5] were 11 µM, 7 µM and 24 µM, respectively. Also, in data set [4], the “Ratio IC50” value came out at 3.4.
Turning to `Fc1ccc(Nc2nc(C(Cl)(Cl)Cl)nc3ccccc23)cc1`, in data set [1], the selectivity ratio was greater than 23.1. For the same compound, the IC50 is greater than 125 µM in data set [2], 5.4 µM in data set [3] and greater than 50 µM in data set [5]. For the same compound, in data set [4], the “Ratio IC50” value is greater than 9.3.
The like results for `O=[N+]([O-])c1cccc(Nc2nc(C(Cl)(Cl)Cl)nc3ccccc23)c1` were, in that order, 1.7, 5 µM, 3 µM, 10 µM and 3.3.
Turning to `COc1ccc(Nc2nc(C(Cl)(Cl)Cl)nc3ccccc23)cc1`, the selectivity ratio in data set [1] stood at 1.3. Further, the values for the IC50 in data set [2], in data set [3] and in data set [5] were 8 µM, 6 µM and 7 µM, respectively. The “Ratio IC50” value in data set [4] came to 1.2.
In the case of `Clc1cc(Cl)cc(Nc2nc(C(Cl)(Cl)Cl)nc3ccccc23)c1`, the selectivity ratio in data set [1] worked out at 2.2. Also, the figures for the IC50 in data set [2], in data set [3] and in data set [5] were 9 µM, 4 µM and 10 µM, respectively. Besides, in data set [4], the “Ratio IC50” value came out at 2.5.
The corresponding values for `ClC(Cl)(Cl)c1nc(N2CCCC2)c2ccccc2n1` are greater than 3, greater than 125 µM, 41.5 µM, greater than 250 µM and greater than 6.
Consider `Fc1cccc(Nc2nc(C(Cl)(Cl)Cl)nc3ccccc23)c1`, for which, in data set [1], the selectivity ratio is 3.8. Further, the results for the IC50 in data set [2], in data set [3] and in data set [5] were 15 µM, 4 µM and 16 µM, respectively. Moreover, the Ratio IC50 in data set [4] came to 1.
The corresponding values for `CCCCNc1nc(C(Cl)(Cl)Cl)nc2ccccc12` are greater than 3.5, greater than 50 µM, 14.3 µM, 16 µM and 1.1.
Turning to `Clc1ccc(Nc2nc(C(Cl)(Cl)Cl)nc3ccccc23)cc1`, the selectivity ratio in data set [1] was found to be 4.7. In addition, the IC50 turned out to be 14 µM in data set [2], 3 µM in data set [3] and 9 µM in data set [5]. Also, the “Ratio IC50” value in data set [4] was found to be 3.
The corresponding values for `ClC(Cl)(Cl)c1nc(Nc2ccc(Br)cc2)c2ccccc2n1` are 10, 15 µM, 1.5 µM, 10 µM and 5.7.
For `Cc1cccc(Nc2nc(C(Cl)(Cl)Cl)nc3ccccc23)c1`, the selectivity ratio in data set [1] was 3.9. Also, the IC50 in data set [2] was found to be 9 µM; in data set [3], 2.3 µM; in data set [5] it was 12 µM. The “Ratio IC50” value in data set [4] was determined as 5.2.
Consider `ClC(Cl)(Cl)c1nc(N2CCOCC2)c2ccccc2n1`, for which, in data set [1], the selectivity ratio was greater than 8.4. The values for the IC50 in data set [2], in data set [3] and in data set [5] were greater than 125 µM, 14.9 µM and 63 µM, respectively. Moreover, the “Ratio IC50” value in data set [4] is listed as greater than 2.
For the compound `O=[N+]([O-])c1ccc(Nc2nc(C(Cl)(Cl)Cl)nc3ccccc23)cc1`, the selectivity ratio in data set [1] worked out at 1.8. Further, the IC50 was 5 µM in data set [2], 2.8 µM in data set [3] and 6 µM in data set [5]. The “Ratio IC50” value in data set [4] is reported as 2.1.
For the compound `Clc1cccc(Cl)c1Nc1nc(C(Cl)(Cl)Cl)nc2ccccc12`, the selectivity ratio in data set [1] was found to be 0.5. Further, the IC50 in data set [2] came to 10 µM; in data set [3] it was 21.9 µM; in data set [5] it was 23 µM. Besides, in data set [4], the “Ratio IC50” value was found to be 1.1.
In the case of `Fc1ccccc1Nc1nc(C(Cl)(Cl)Cl)nc2ccccc12`, in data set [1], the selectivity ratio was 3.3. Moreover, the IC50 stood at 30 µM in data set [2], 9 µM in data set [3] and 10 µM in data set [5]. For the same compound, in data set [4], the “Ratio IC50” value is 1.1.
The like results for `ClC(Cl)(Cl)c1nc(NC2CCCCCC2)c2ccccc2n1` were, in that order, greater than 9.8, greater than 50 µM, 5.1 µM, 19 µM and 3.7.
The like results for `ClC(Cl)(Cl)c1nc(Nc2cccc3ccccc23)c2ccccc2n1` were, in that order, 0.8, 5 µM, 6 µM, 15 µM and 2.5.
The like results for `FC(F)(F)Oc1ccc(Nc2nc(C(Cl)(Cl)Cl)nc3ccccc23)cc1` were, in that order, 2.1, 6 µM, 2.9 µM, 6 µM and 2.1.
`O=[N+]([O-])c1ccccc1Nc1nc(C(Cl)(Cl)Cl)nc2ccccc12`: the selectivity ratio in data set [1] is greater than 20. Further, the concentration for half-maximal inhibition (IC50) was greater than 60 µM in data set [2], 3 µM in data set [3] and greater than 100 µM in data set [5]. Also, the “Ratio IC50” value in data set [4] is greater than 33.3.
Turning to `FC(F)(F)c1cc(Nc2nc(C(Cl)(Cl)Cl)nc3ccccc23)cc(C(F)(F)F)c1`, the selectivity ratio in data set [1] was found to be 3.3. Moreover, the IC50 in data set [2] is 10 µM; in data set [3], 3 µM; in data set [5], 3 µM. The “Ratio IC50” value in data set [4] was found to be 1.
Regarding `Cc1ccc(Nc2nc(C(Cl)(Cl)Cl)nc3ccccc23)cc1`, the selectivity ratio in data set [1] turned out to be 2.5. Besides, the IC50 in data set [2] came out at 6 µM; in data set [3], 2.4 µM; in data set [5], 8 µM. In addition, the “Ratio IC50” value in data set [4] was determined as 3.3.
The like results for `FC(F)(F)c1ccc(Nc2nc(C(Cl)(Cl)Cl)nc3ccccc23)cc1` were, in that order, 2.5, 4 µM, 1.6 µM, 6 µM and 3.8.
Compound `CCN(CC)CCCC(C)Nc1ccnc2cc(Cl)ccc12` (stereo not drawn) [CHLOROQUINE] registered an IC50 in data set [2] of 32 µM.
In the case of `COc1cccc2c1C(=O)c1c(O)c3c(c(O)c1C2=O)C[C@@](O)(C(=O)CO)C[C@@H]3O[C@H]1C[C@H](N)[C@H](O)[C@H](C)O1` [DOXORUBICIN], the IC50 was found to be 0.06 µM in data set [2] and 0.2 µM in data set [5].
